Data on one compound can be found in ChEMBL document CHEMBL4699485, “Discovery and Development of SPR519 as a Potent, Selective, and Orally Bioavailable Inhibitor of PI3Kα and mTOR Kinases for the Treatment of Solid Tumors” (J Med Chem, 2020).

A word on the EC50: it is the concentration giving half of the maximal effect. A high value points to a need for much substance. As a reminder, the inhibition is the drop in the measured response relative to a control, in per cent. The IC50 is the midpoint of a concentration-inhibition curve.

The test system of one data set is PC-3. Kind of data set: Antiproliferative activity against human PC-3 cells after 48 hrs by MTT assay. To be noted: PC-3, 48 h. The class given is functional, cell-based. In outline:
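PC3 cells grown in RPMI 1640 with 10% FBS and 1% penicillin/streptomycin at 37 °C, 5% CO2, seeded at 10000 cells/well. Treated 48 h across 20 µM–0.001 µM. MTT (5 mg/mL in PBS) added for 4 h, then DMSO solubilization and absorbance at 550 nm. Four-parameter nonlinear fit of % inhibition.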
In general terms: Formazan colour is commonly taken as a measure of viable cells.

Data set [1] deals with Inhibitor of nuclear factor kappa-B kinase subunit beta (Homo sapiens) (UniProt O14920). Kind of data set: Inhibition of human IKBKB at 1 uM using fluorescently labeled peptide substrate measured after 3 hrs by microfluidic mobility shift assay relative to control. In outline: (§1)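 Single-concentration screen at 1 µM in duplicate, 1% final DMSO. Kinase (typically 1 nM), fluorescently labeled peptide substrate (typically 1 µM), ATP at Km and Mg²⁺ incubated about 3 h at 25 °C, then EDTA-quenched. Substrate and phosphorylated product separated by microfluidic electrophoresis and quantified by fluorescence.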

In data set [2] the target is Dual specificity mitogen-activated protein kinase kinase 2 (Homo sapiens) (UniProt P36507). Put plainly: Inhibition of human MEK2 at 1 uM using fluorescently labeled peptide substrate measured after 3 hrs by microfluidic mobility shift assay relative to control. The method in brief: as §1
The target of data set [3] is Ribosomal protein S6 kinase beta-1 (Homo sapiens) (UniProt P23443). Put plainly: Inhibition of human P70S6K1 at 1 uM using fluorescently labeled peptide substrate measured after 3 hrs by microfluidic mobility shift assay relative to control. The method in brief:
as §1

Data set [4] deals with Receptor-type tyrosine-protein kinase FLT3 (Homo sapiens) (UniProt P36888). Put plainly: Inhibition of human FLT3 at 1 uM using fluorescently labeled peptide substrate measured after 3 hrs by microfluidic mobility shift assay relative to control. In outline:
as §1

Data set [5] in a line: Toxicity in Swiss mouse assessed as body weight loss at 10 mg/kg, po administered twice daily via gavage for 5 days and measuring daily during compound dosing. To be noted: in vivo, 120 h, time 5 day. The data set is classed as organism-based. The method in brief: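 Female Swiss mice (3 treated, 2 vehicle controls) received oral gavage twice daily for 5 days, with compound formulated in 0.5% CMC and Tween 80. Body weight, body temperature, body coat, feed intake, eyes, feces and general activity were observed daily.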

The nature of data set [6]: Toxicity in Swiss mouse assessed as discoloration of liver at 30 mg/kg, po administered twice daily via gavage for 5 days and measured post last dose. The class given is organism-based. The following applies: in vivo, 120 h, time 5 day. In outline:
(§2)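 Female Swiss mice (3 treated, 2 controls) were gavaged twice daily for 5 days, with compound in 0.5% CMC and Tween 80. After the last dosing the animals were sacrificed. Liver, kidney, lung, uterus and brain were excised and inspected visually for morphology and color change.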

Data set [7] has as its target RAC-gamma serine/threonine-protein kinase (Homo sapiens) (UniProt Q9Y243). Kind of data set: Inhibition of human AKT3 at 1 uM using fluorescently labeled peptide substrate measured after 3 hrs by microfluidic mobility shift assay relative to control. In outline: as §1
Data set [8] addresses Voltage-gated inwardly rectifying potassium channel KCNH2 (Homo sapiens, UniProt Q12809). Kind of data set: Inhibition of human ERG by patch-clamp assay.
Data set [9] addresses Inhibitor of nuclear factor kappa-B kinase subunit epsilon (Homo sapiens) (UniProt Q14164). Kind of data set: Inhibition of human IKBKE at 1 uM using fluorescently labeled peptide substrate measured after 3 hrs by microfluidic mobility shift assay relative to control. The method in brief:
as §1

Another data set addresses Cytochrome P450 2D6 (Homo sapiens, UniProt P10635). Kind of data set: Inhibition of CYP2D6 in human liver microsomes using isoform-specific probe substrates preincubated for 5 mins followed by NADPH addition by LC-MS/MS analysis. The data set is classed as ADME. In outline: (§3)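 Human liver microsomes premixed with buffer and a CYP-specific FDA-recommended probe substrate, then spiked with inhibitor, in duplicate. After 5 min preincubation at 37 °C, reaction started with NADPH and run at 37 °C for a set time, then quenched. Metabolite formation quantified by HPLC/LC-MS/MS to derive the concentration giving 50% inhibition.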
Background: Microsomes from liver hold many membrane-bound enzymes, among them those of drug oxidation.

The target of data set [10] is PI3-kinase p110-alpha/p85-alpha (Homo sapiens, UniProt P42336). Put plainly: Inhibition of recombinant human full-length N-terminal His-tagged p110 alpha/p85 alpha expressed in baculovirus expression system using PIP2 as substrate preincubated for 15 mins followed by substrate addition and measured after 60 mins by ADP HiLyte 647 tracer bound ADP2 antibody-Tb conjugate based HTRF assay. The method in brief:
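PI3Kα at 150 ng/mL (diluted stock) in 50 mM HEPES pH 7.4, 3 mM MgCl2, 2 mM DTT, 0.05% CHAPS, 50 mM NaCl, 1 mM EGTA. Compound tested over 10–0.001 µM. Final reaction held 50 µM PIP2 and 1 µM ATP. Detection mix added for 1 h, then 665/615 nm ratio read. % inhibition versus concentration fitted by four-parameter nonlinear regression to give IC50.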

The subject of data set [11] is SK-OV-3. Kind of data set: Antitumor activity against human SK-OV-3 cells xenografted in CD1 nude mouse assessed as tumor growth inhibition at 2.5 mg/kg, po administered once daily for 27 days and measured on day 3. The class given is functional, organism-based. To be noted: time 27.0 day. In outline:
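Female CD1 nude mice bearing subcutaneous SK-OV-3 xenografts, randomized at average tumor size 120–130 mm³, five per group. Given oral doses of 2.5, 5 or 10 mg/kg once daily for 27 days alongside a vehicle control. Tumor volume from caliper length and width as (width² × length)/2, tracked every third day. Two-way ANOVA with Dunnett's test, n=5.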
(In xenograft studies the graft and the host belong to different species.)

Another data set deals with Cytochrome P450 2C19 (Homo sapiens, UniProt P33261). Kind of data set: Inhibition of CYP2C19 in human liver microsomes using isoform-specific probe substrates preincubated for 5 mins followed by NADPH addition by LC-MS/MS analysis. The class given is ADME. In outline:
as §3

In data set [12] the test system is SK-OV-3. Put plainly: Antiproliferative activity against human SK-OV-3 cells after 48 hrs by MTT assay. The data set is classed as functional, cell-based. The following applies: SK-OV-3, 48 h. In outline:
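SK-OV-3 cells grown in McCoy's 5a with 10% FBS, 100 U/mL penicillin and 100 µg/mL streptomycin at 37 °C, 5% CO2, seeded at 10000 cells/well. Treated 48 h across 20 µM–0.001 µM. MTT (5 mg/mL in PBS) added for 4 h, DMSO solubilization, absorbance read at 550 nm. Four-parameter curve fit of % inhibition.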

Data set [13] can be described thus: Toxicity in Swiss mouse assessed as discoloration of brain at 30 mg/kg, po administered twice daily via gavage for 5 days and measured post last dose. The class given is organism-based. To be noted: in vivo, 120 h, time 5 day. The method in brief:
as §2

Data set [14] deals with Phosphatidylinositol 4,5-bisphosphate 3-kinase catalytic subunit delta isoform (Homo sapiens) (UniProt O00329). Put plainly: Inhibition of human PI3kdelta at 1 uM using fluorescently labeled peptide substrate measured after 3 hrs by microfluidic mobility shift assay relative to control. The method in brief: as §1
A further data set is filed under the species Homo sapiens. Put plainly: Channel blockade of human ERG G601S mutant expressed in mammalian expression system assessed as effect on surface expression of channel at 1 to 30 uM by HERG-Lite assay. To be noted: dose microM 1-30. The method in brief:
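HERG-lite assay scoring both channel blocking and trafficking inhibition, with test compound at 1, 10 and 30 µM. Geldanamycin (1 µM) served as the trafficking-inhibition reference and astemizole as the standard hERG binder.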

Data set [15] has as its target Receptor tyrosine-protein kinase erbB-2 (Homo sapiens) (UniProt P04626). Put plainly: Inhibition of human ERBB2 at 1 uM using fluorescently labeled peptide substrate measured after 3 hrs by microfluidic mobility shift assay relative to control. The method in brief:
as §1

Structures are written as SMILES. Calls of active or inactive are those of the source. The rule behind the calls is not given here.

Chain of Receptor tyrosine-protein kinase erbB-2 (Homo sapiens) (P04626 whole entry): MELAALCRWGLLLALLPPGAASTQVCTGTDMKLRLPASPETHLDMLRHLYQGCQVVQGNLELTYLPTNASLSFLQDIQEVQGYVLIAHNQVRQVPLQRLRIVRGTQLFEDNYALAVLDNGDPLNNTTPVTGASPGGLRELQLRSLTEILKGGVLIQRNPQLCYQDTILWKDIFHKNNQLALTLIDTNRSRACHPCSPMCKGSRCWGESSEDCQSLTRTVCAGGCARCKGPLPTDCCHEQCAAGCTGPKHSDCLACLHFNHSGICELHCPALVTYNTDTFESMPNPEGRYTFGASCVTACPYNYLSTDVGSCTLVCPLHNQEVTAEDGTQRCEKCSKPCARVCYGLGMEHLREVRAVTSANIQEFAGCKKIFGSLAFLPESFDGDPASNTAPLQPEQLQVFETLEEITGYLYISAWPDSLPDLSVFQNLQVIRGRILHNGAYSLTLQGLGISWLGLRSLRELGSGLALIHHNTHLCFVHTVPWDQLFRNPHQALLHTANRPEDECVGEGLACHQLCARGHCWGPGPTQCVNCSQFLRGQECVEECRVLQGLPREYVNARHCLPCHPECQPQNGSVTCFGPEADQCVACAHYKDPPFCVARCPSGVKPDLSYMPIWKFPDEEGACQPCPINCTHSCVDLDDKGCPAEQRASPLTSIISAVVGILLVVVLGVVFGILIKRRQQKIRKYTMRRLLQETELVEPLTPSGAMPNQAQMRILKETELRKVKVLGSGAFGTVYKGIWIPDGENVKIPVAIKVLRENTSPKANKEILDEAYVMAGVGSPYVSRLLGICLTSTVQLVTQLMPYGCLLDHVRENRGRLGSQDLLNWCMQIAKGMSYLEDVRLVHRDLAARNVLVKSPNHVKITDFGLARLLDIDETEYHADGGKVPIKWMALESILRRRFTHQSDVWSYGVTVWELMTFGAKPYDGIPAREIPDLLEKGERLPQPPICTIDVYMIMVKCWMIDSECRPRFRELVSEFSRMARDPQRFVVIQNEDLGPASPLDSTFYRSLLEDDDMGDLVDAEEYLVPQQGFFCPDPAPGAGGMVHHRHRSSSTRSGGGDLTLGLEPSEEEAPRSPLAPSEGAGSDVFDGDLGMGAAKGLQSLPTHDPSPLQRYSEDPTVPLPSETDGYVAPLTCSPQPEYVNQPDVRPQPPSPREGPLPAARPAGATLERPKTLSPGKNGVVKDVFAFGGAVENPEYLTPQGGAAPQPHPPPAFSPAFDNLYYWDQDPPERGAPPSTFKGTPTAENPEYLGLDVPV
Chain of Inhibitor of nuclear factor kappa-B kinase subunit beta (Homo sapiens) (O14920 whole entry): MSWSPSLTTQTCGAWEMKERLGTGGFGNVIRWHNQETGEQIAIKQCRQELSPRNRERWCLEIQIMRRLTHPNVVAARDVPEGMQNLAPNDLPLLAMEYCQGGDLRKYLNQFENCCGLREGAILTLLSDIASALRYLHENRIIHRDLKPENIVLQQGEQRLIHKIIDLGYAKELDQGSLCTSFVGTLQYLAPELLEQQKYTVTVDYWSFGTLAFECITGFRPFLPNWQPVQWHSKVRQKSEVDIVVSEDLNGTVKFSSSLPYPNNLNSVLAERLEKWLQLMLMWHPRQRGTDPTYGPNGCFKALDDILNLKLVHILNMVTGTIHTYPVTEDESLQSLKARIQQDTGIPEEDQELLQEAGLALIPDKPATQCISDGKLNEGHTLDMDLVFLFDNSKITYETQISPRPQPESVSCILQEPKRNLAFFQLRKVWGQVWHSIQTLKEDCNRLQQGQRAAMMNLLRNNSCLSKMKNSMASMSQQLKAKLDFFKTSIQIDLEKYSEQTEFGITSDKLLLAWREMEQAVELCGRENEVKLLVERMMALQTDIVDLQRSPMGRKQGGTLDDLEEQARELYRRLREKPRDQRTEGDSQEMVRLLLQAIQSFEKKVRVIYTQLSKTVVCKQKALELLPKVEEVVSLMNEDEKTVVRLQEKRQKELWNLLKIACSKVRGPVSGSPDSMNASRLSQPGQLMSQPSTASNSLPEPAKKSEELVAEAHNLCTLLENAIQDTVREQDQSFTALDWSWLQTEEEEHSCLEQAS
Chain of Dual specificity mitogen-activated protein kinase kinase 2 (Homo sapiens) (P36507 whole entry): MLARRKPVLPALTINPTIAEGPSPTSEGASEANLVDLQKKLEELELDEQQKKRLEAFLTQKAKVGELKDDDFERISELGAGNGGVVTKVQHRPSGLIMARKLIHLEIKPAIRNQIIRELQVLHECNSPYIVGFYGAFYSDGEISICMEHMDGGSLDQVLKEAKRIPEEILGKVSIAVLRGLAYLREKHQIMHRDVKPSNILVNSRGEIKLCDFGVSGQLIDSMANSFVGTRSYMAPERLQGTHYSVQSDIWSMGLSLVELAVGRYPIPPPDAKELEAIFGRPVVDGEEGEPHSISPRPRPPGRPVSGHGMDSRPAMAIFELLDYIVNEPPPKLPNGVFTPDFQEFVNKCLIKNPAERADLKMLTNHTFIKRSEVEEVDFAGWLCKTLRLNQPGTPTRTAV
Chain of Inhibitor of nuclear factor kappa-B kinase subunit epsilon (Homo sapiens) (Q14164 whole entry): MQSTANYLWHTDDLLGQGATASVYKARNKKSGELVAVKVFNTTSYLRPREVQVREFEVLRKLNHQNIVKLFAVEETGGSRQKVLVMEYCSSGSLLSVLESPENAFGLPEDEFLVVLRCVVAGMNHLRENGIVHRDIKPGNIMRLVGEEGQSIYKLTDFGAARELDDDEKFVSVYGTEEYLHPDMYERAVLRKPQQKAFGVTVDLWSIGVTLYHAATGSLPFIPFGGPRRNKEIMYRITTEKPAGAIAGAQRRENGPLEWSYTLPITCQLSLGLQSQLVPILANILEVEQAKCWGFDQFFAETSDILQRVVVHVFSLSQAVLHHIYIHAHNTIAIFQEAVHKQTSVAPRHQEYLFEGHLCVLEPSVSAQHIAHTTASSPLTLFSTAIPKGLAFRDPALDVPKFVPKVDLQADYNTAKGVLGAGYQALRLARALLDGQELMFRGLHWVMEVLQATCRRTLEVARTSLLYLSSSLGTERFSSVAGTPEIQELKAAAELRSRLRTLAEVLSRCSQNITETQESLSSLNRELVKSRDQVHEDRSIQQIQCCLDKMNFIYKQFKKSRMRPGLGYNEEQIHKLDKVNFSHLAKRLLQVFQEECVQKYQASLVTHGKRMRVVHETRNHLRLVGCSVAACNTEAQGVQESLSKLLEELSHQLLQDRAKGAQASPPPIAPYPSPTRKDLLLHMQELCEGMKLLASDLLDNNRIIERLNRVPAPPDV
Chain of RAC-gamma serine/threonine-protein kinase (Homo sapiens) (Q9Y243 whole entry): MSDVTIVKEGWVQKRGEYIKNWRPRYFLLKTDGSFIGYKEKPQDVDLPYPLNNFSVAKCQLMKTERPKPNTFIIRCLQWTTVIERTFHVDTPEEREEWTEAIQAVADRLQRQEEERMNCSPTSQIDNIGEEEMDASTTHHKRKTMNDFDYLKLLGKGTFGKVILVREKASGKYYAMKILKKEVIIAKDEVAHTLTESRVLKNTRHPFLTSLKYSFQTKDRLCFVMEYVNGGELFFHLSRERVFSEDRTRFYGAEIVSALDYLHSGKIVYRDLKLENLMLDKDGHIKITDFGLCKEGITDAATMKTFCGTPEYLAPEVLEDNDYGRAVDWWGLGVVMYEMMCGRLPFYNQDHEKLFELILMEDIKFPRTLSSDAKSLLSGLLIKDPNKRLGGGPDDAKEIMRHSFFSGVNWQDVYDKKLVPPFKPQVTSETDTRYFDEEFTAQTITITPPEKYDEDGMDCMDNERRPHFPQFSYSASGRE
Chain of Cytochrome P450 2D6 (P10635 whole entry, canonical isoform): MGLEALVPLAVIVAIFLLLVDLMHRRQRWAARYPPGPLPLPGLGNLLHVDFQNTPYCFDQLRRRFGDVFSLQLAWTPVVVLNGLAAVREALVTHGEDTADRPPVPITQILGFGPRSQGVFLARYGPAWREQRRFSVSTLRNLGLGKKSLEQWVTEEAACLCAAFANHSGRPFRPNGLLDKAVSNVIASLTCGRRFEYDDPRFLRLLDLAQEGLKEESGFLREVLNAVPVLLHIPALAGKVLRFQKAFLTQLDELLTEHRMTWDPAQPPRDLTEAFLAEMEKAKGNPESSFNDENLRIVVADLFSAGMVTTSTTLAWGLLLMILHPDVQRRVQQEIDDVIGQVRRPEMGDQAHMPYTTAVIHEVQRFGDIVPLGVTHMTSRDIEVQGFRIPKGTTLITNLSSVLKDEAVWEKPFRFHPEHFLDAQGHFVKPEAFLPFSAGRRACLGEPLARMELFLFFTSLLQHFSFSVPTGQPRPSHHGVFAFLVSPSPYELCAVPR
Chain of Cytochrome P450 2C19 (P33261 whole entry, canonical isoform): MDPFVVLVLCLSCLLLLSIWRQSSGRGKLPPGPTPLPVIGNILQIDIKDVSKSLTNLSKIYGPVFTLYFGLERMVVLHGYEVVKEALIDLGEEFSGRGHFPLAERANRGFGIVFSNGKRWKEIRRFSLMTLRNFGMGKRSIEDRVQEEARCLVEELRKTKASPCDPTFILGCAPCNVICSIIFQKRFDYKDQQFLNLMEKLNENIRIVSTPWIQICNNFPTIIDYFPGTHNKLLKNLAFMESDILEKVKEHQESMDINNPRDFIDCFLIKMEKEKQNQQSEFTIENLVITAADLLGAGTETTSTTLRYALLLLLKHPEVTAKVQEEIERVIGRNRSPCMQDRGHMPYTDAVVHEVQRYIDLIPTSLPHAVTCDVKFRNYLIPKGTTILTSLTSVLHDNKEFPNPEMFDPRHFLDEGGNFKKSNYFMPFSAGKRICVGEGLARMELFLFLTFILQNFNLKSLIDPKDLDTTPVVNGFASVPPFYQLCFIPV

As for `CN(C)C(=O)c1ccc(Oc2nc(-c3cnc(N)s3)nc(N3CCOCC3)n2)cc1`, the values for the EC50 with PC-3 and in the data set on SK-OV-3 [12] were 480 nM and 500 nM, respectively. The inhibition in data set [1] is -3%; in [2], 1%; in [3] it was -1%; in data set [4], 9%; in [7], -1%; in data set [9] it was -1%. Besides, the inhibition was 88% in [14] and -1% in data set [15]. Moreover, the Activity result is “Non-Toxic” in [5], “Toxic” in [6] and “Non-Toxic” in data set [13]. Moreover, the IC50 was greater than 10000 nM in data set [8], greater than 10000 nM at Cytochrome P450 2D6, 30 nM in [10] and greater than 10000 nM against Cytochrome P450 2C19. Moreover, in the data set with SK-OV-3 [11], the TGI result was “Active”. Moreover, the outcome in the data set listed under Homo sapiens was Active.
